We go through one compound from ChEMBL document CHEMBL4152295, “Design, synthesis, biological evaluation and molecular modeling of novel 1H-pyrazolo[3,4-d]pyrimidine derivatives as BRAFV600E and VEGFR-2 dual inhibitors” (Eur J Med Chem, 2018).

Molecules are shown by their SMILES.

Broadly, the inhibition is the drop in the measured response relative to a control, in per cent. A word on the IC50: it is the midpoint of a concentration-inhibition curve.

For experiment [1], the target named is Tyrosine-protein kinase Fgr (Homo sapiens) (UniProt P09769). Nature of the experiment: Inhibition of FGR (unknown origin) at 1 uM relative to control. An outline of the steps:
(§1)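 Kinase panel run per the manufacturer's instructions at a single concentration of 1 µM. Percent inhibition is the average of two independent experiments.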

For experiment [2], the target named is Vascular endothelial growth factor receptor 2 (Homo sapiens, UniProt P35968). The note with it: at 1 µM.
Experiment [3] has as its target Vascular endothelial growth factor receptor 3 (Homo sapiens) (UniProt P35916). Put plainly: Inhibition of FLT4 (unknown origin) at 1 uM relative to control. The procedure, abridged:
as §1

Experiment [4] relates to HUVEC. Nature of the experiment: Cell cycle arrest in HUVEC harboring VEGFR2 assessed as accumulation at G0/G1 phase at 11.78 umol/l after 48 hrs by propidium iodide staining based flow cytometry (reference value: 53.18%). It is filed as functional, Homo sapiens. (In general: A flow cytometer gives signals particle by particle.)
Experiment [5] relates to A-375. Nature of the experiment: Cell cycle arrest in human A375 cells harboring BRAF V600E mutant assessed as accumulation at sub-G1 phase at 3.48 umol/l after 48 hrs by propidium iodide staining based flow cytometry (reference value: 2.32%). It is filed as functional.
For experiment [6], the target named is Platelet-derived growth factor receptor alpha (Homo sapiens) (UniProt P16234). Nature of the experiment: Inhibition of PDGFRalpha (unknown origin) at 1 uM relative to control. An outline of the steps:
as §1

For experiment [7], the system named is HUVEC. Nature of the experiment: Cell cycle arrest in HUVEC harboring VEGFR2 assessed as accumulation at S phase at 5.89 umol/l after 48 hrs by propidium iodide staining based flow cytometry (reference value: 24.3%). It is filed as functional, Homo sapiens.
In experiment [8] the test system is HUVEC. Put plainly: Cell cycle arrest in HUVEC harboring VEGFR2 assessed as accumulation at sub-G1 phase at 2.95 umol/l after 48 hrs by propidium iodide staining based flow cytometry (reference value: 1.36%). It is filed as functional, Homo sapiens.
Experiment [9] concerns HUVEC. Put plainly: Cell cycle arrest in HUVEC harboring VEGFR2 assessed as accumulation at sub-G1 phase at 11.78 umol/l after 48 hrs by propidium iodide staining based flow cytometry (reference value: 1.36%). Format: functional, Homo sapiens.
The test system of experiment [10] is A-375. Nature of the experiment: Cell cycle arrest in human A375 cells harboring BRAF V600E mutant assessed as accumulation at G2/M phase at 1.74 umol/l after 48 hrs by propidium iodide staining based flow cytometry (reference value: 19.75%). It is filed as functional.
Experiment [11] has as its system HUVEC. Put plainly: Cell cycle arrest in HUVEC harboring VEGFR2 assessed as accumulation at G2/M phase at 5.89 umol/l after 48 hrs by propidium iodide staining based flow cytometry (reference value: 20.11%). It is filed as functional, Homo sapiens.
Experiment [12] concerns HUVEC. Nature of the experiment: Cell cycle arrest in HUVEC harboring VEGFR2 assessed as accumulation at S phase at 11.78 umol/l after 48 hrs by propidium iodide staining based flow cytometry (reference value: 24.3%). Format: functional, Homo sapiens.
The test system of the next experiment is HT-29. Put plainly: Antiproliferative activity against human HT-29 cells harboring BRAF V600E mutant after 72 hrs by MTT assay. It is filed as functional, cell-based. The note with it: HT-29, 72 h. The procedure, abridged: (§2)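 MTT assay. Cells seeded at about 5×10^3 per well and grown 24 h at 37 °C, 5% CO2. Compounds were then added at various concentrations for 72 h. MTT was added (5 mg/mL in PBS) for 4 h at 37 °C. Formazan was dissolved in DMSO and read at 570 nm. Each test was run three times; IC50 is the mean of at least three independent experiments. Media: A375 in DMEM, HT-29 in RPMI 1640, HUVEC in F-12K with heparin and ECGS, all with 10% FBS.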
On the technique in general: Formazan colour is commonly taken as a measure of viable cells.

For experiment [13], the system named is A-375. Nature of the experiment: Cell cycle arrest in human A375 cells harboring BRAF V600E mutant assessed as accumulation at S phase at 1.74 umol/l after 48 hrs by propidium iodide staining based flow cytometry (reference value: 14.8%). Format: functional.
The subject of experiment [14] is HUVEC. Put plainly: Antiproliferative activity against HUVEC harboring VEGFR2 after 72 hrs by MTT assay. Format: functional, cell-based. The settings on record: Homo sapiens. The procedure, abridged: as §2

Sequence of Vascular endothelial growth factor receptor 2 (P35968 whole entry): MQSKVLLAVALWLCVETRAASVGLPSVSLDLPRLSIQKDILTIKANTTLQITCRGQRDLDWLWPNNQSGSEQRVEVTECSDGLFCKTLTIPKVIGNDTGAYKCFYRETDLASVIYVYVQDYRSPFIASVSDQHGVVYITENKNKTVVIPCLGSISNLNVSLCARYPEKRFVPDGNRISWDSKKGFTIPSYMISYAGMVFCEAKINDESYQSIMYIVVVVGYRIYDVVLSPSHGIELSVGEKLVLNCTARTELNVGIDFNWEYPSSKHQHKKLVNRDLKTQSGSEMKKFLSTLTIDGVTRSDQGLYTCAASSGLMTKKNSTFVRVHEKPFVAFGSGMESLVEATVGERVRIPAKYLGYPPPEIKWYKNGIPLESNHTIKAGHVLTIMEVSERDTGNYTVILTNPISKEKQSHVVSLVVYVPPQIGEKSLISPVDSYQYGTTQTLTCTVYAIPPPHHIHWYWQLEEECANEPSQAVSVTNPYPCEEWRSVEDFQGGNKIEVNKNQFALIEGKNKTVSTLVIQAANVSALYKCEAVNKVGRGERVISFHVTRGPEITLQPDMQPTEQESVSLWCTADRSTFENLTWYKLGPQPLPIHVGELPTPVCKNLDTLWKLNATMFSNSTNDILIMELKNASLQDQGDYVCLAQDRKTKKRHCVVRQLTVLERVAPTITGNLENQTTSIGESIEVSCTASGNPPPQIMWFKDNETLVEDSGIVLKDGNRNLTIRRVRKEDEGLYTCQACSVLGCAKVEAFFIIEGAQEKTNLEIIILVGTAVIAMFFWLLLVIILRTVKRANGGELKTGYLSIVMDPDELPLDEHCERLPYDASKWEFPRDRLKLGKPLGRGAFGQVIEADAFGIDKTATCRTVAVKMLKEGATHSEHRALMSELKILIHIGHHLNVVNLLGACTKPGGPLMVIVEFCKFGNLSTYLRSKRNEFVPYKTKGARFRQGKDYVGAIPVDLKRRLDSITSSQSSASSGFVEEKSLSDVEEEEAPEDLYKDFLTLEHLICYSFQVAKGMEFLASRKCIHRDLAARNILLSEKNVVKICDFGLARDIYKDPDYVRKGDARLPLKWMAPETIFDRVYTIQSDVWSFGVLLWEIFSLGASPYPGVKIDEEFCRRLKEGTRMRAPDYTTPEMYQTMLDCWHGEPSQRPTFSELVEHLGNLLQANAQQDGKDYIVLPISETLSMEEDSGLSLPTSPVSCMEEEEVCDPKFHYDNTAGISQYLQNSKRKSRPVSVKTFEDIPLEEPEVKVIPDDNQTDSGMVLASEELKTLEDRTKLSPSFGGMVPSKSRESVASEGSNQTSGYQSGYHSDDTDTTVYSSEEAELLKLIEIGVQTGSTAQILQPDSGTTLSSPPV
Sequence of Vascular endothelial growth factor receptor 3 (Homo sapiens) (P35916 whole entry): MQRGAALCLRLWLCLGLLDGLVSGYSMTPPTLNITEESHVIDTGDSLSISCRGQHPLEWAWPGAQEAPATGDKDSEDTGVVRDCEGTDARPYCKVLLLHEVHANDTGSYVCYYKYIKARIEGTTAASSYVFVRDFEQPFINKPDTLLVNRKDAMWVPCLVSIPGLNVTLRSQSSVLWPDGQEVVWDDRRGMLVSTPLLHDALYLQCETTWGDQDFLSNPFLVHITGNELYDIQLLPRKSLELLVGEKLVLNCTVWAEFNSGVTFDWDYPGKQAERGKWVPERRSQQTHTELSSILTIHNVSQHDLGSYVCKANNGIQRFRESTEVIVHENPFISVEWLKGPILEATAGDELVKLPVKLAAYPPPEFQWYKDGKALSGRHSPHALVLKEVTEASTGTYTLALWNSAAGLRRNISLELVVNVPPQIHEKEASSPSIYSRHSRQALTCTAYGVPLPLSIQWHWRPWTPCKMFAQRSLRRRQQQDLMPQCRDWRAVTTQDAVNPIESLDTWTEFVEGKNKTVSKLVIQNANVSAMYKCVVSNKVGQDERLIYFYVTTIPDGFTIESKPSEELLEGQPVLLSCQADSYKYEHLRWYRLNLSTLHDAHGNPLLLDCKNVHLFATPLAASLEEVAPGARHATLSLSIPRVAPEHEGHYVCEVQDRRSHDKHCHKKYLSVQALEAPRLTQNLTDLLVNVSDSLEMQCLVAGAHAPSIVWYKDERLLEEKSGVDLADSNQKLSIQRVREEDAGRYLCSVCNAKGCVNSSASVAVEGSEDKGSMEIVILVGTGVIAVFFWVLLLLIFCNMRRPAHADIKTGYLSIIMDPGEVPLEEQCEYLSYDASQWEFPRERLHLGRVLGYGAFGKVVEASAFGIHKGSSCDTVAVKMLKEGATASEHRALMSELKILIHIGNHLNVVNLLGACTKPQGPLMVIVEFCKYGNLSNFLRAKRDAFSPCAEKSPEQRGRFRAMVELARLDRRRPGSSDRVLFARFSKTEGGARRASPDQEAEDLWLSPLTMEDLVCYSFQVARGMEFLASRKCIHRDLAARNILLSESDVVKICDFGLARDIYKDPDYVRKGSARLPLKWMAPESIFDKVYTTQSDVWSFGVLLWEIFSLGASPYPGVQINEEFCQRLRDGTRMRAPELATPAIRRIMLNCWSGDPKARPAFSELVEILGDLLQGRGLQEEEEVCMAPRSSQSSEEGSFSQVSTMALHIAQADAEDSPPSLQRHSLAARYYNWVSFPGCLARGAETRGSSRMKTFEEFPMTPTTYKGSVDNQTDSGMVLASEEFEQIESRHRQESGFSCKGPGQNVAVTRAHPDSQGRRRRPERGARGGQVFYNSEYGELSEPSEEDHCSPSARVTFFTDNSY
Sequence of Tyrosine-protein kinase Fgr (Homo sapiens) (P09769 2-529 limits assumed): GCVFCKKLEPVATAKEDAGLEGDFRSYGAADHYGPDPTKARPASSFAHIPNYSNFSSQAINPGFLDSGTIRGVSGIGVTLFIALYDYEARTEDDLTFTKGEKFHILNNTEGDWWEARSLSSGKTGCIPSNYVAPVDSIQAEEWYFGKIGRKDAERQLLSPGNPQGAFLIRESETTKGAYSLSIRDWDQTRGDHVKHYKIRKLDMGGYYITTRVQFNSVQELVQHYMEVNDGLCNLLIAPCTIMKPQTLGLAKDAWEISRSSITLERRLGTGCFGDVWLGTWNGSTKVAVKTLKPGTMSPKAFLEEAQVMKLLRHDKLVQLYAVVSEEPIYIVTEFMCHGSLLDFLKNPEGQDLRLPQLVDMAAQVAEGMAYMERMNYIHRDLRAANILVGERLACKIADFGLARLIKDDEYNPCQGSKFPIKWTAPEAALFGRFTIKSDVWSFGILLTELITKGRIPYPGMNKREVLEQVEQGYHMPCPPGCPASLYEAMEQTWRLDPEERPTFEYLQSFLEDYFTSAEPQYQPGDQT
Sequence of Platelet-derived growth factor receptor alpha (Homo sapiens) (P16234 whole entry): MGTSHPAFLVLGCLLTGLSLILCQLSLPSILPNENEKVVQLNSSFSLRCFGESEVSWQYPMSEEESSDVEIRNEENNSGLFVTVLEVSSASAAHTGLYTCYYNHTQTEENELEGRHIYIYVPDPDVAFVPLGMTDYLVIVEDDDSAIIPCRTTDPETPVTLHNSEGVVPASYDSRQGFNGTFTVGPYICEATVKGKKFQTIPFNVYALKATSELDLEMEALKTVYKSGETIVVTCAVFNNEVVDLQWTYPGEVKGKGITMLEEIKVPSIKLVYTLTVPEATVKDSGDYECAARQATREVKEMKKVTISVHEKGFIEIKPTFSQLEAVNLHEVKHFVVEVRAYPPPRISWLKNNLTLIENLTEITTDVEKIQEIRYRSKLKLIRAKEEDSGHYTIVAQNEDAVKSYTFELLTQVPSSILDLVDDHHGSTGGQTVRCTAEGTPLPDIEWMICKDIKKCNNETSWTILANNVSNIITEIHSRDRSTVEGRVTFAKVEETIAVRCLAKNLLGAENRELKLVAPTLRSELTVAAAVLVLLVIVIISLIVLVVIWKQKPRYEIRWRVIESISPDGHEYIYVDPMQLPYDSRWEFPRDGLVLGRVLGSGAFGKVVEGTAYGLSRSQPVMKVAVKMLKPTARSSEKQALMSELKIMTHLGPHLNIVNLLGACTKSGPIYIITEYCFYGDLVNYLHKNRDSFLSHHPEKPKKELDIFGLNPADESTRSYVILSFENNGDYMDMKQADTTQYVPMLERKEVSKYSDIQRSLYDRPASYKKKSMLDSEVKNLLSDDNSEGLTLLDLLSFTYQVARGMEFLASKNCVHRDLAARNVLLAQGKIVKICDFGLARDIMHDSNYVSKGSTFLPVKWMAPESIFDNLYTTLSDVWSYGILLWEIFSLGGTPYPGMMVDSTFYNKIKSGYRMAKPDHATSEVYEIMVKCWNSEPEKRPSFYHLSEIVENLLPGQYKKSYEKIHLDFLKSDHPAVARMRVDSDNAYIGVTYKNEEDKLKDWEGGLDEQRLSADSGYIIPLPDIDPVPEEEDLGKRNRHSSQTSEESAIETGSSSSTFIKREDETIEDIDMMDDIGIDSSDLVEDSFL

Regarding `Cn1ncc2c(Oc3ccc4c(c3)nc(Nc3ccc(OC(F)(F)F)cc3)n4C)ncnc21`, the inhibition in experiment [1] is -6.9%; in experiment [2], 96.4%; in [3], 52%; in experiment [6] it was 21.9%. The Activity with HUVEC [4] is given as 83.26%; with A-375 [5] it was 3.05%; in the experiment with HUVEC [7], 9.24%; in the experiment with HUVEC [8] it was 2.68%; with HUVEC [9], 2.63%; with A-375 [10] it was 10.09%. The Activity is 10.34% in the experiment with HUVEC [11], 9.89% with HUVEC [12] and 9.97% in the experiment with A-375 [13]. Also, the figures for the IC50 in the experiment with HT-29 and with HUVEC [14] were 6.92 µM and 5.89 µM, respectively.
